# Data as given in ChEMBL document CHEMBL5724801, “EUbOPEN Chemogenomics Library - Multiplex” (2024).
# “And” between values parts separate entries of the source, which are not always exact repeats. Equal values may be shown once.
# Tested on: U2OS
# Assay: Multiplex assay against U2OS
# Assay type: toxicity, cell-based
# Conditions: human
# Procedure, shortened: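 On a CQ1 microscope at 37°C and 5% CO2, live cells were imaged after compound addition. They had been stained at seeding with Hoechst33342, BioTracker Green Microtubule Cytoskeleton Dye, MitoTracker Red and Annexin V Alexa Fluor 680. CellPathfinder machine-learning gating assigned cells to Hoechst high-intensity objects or normal cells, normal cells to healthy, pyknosed or fragmented nuclei, and pyknosed cells to mitotic or apoptotic. Tubulin, mitochondrial-mass and membrane-permeability phenotypes are per cents of healthy-nucleus cells.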
# [1] = 12 h, 1 µM, compound concentration 1 uM
# [2] = 12 h, 10 µM, compound concentration 10 uM
# [3] = 24 h, 1 µM, compound concentration 1 uM
# [4] = 24 h, 10 µM, compound concentration 10 uM
# [5] = 48 h, 1 µM, compound concentration 1 uM
# [6] = 48 h, 10 µM, compound concentration 10 uM
compound,measurement,setting,value
Cl.Cl.OCCOCCN1CCN(C(c2ccccc2)c2ccc(Cl)cc2)CC1 (stereo not drawn) [HYDROXYZINE HYDROCHLORIDE],Population Apoptotic (%),[1],60% and 80%
same,Population Fragmented Nuclei (%),[1],29% and 13%
same,Population Healthy Nuclei (%),[1],61% and 78%
same,Population Hoechst High Intensity Objects (%),[1],0% and 1%
same,Population Membrane Permeable-Phenotype (%),[1],11% and 9%
same,Population Mitochondria Different-Phenotype (%),[1],4% and 6%
same,Population Mitotic Cells (%),[1],40% and 20%
same,Population Normal (%),[1],99% and 98%
same,Population Pyknosed Nuclei (%),[1],9% and 7%
same,Population Tubulin-Different-Phenotype (%),[1],7% and 8%
same,Total Cell Count,[1],208 and 139
same,Population Apoptotic (%),[2],58% and 88%
same,Population Fragmented Nuclei (%),[2],20% and 26%
same,Population Healthy Nuclei (%),[2],66%
same,Population Hoechst High Intensity Objects (%),[2],1% and 2%
same,Population Membrane Permeable-Phenotype (%),[2],9% and 5%
same,Population Mitochondria Different-Phenotype (%),[2],10% and 7%
same,Population Normal (%),[2],98% and 97%
same,Population Pyknosed Nuclei (%),[2],13% and 6%
same,Population Tubulin-Different-Phenotype (%),[2],6% and 7%
same,Total Cell Count,[2],316 and 141
same,Population Apoptotic (%),[3],96% and 77%
same,Population Fragmented Nuclei (%),[3],25% and 9%
same,Population Healthy Nuclei (%),[3],63% and 77%
same,Population Hoechst High Intensity Objects (%),[3],1% and 2%
same,Population Membrane Permeable-Phenotype (%),[3],8% and 5%
same,Population Mitochondria Different-Phenotype (%),[3],4% and 1%
same,Population Normal (%),[3],98% and 97%
same,Population Pyknosed Nuclei (%),[3],10% and 12%
same,Population Tubulin-Different-Phenotype (%),[3],7% and 1%
same,Total Cell Count,[3],232 and 148
same,Population Apoptotic (%),[4],73% and 61%
same,Population Fragmented Nuclei (%),[4],23% and 31%
same,Population Healthy Nuclei (%),[4],63% and 60%
same,Population Hoechst High Intensity Objects (%),[4],2%
same,Population Membrane Permeable-Phenotype (%),[4],10% and 12%
same,Population Mitochondria Different-Phenotype (%),[4],8% and 13%
same,Population Mitotic Cells (%),[4],26% and 38%
same,Population Normal (%),[4],97%
same,Population Pyknosed Nuclei (%),[4],12% and 7%
same,Population Tubulin-Different-Phenotype (%),[4],4% and 9%
same,Total Cell Count,[4],359 and 168
same,Population Apoptotic (%),[5],89% and 90%
same,Population Fragmented Nuclei (%),[5],24% and 14%
same,Population Healthy Nuclei (%),[5],62% and 76%
same,Population Hoechst High Intensity Objects (%),[5],2%
same,Population Membrane Permeable-Phenotype (%),[5],4% and 5%
same,Population Mitochondria Different-Phenotype (%),[5],3%
same,Population Mitotic Cells (%),[5],10%
same,Population Normal (%),[5],97%
same,Population Pyknosed Nuclei (%),[5],13% and 8%
same,Population Tubulin-Different-Phenotype (%),[5],4% and 0%
same,Total Cell Count,[5],300 and 230
same,Population Apoptotic (%),[6],83%
same,Population Fragmented Nuclei (%),[6],17% and 27%
same,Population Healthy Nuclei (%),[6],68% and 64%
same,Population Hoechst High Intensity Objects (%),[6],2% and 5%
same,Population Membrane Permeable-Phenotype (%),[6],8% and 10%
same,Population Mitochondria Different-Phenotype (%),[6],6% and 5%
same,Population Mitotic Cells (%),[6],16%
same,Population Normal (%),[6],97% and 94%
same,Population Pyknosed Nuclei (%),[6],13% and 8%
same,Population Tubulin-Different-Phenotype (%),[6],4% and 5%
same,Total Cell Count,[6],456 and 231
Nc1nc(-c2ccco2)c2cnn(Cc3ccccc3F)c2n1,Population Apoptotic (%),[1],82% and 92%
same,Population Fragmented Nuclei (%),[1],23%
same,Population Healthy Nuclei (%),[1],68% and 64%
same,Population Hoechst High Intensity Objects (%),[1],1% and 0%
same,Population Membrane Permeable-Phenotype (%),[1],4% and 12%
same,Population Mitochondria Different-Phenotype (%),[1],2% and 5%
same,Population Mitotic Cells (%),[1],17% and 7%
same,Population Normal (%),[1],98% and 99%
same,Population Pyknosed Nuclei (%),[1],8% and 12%
same,Population Tubulin-Different-Phenotype (%),[1],3% and 8%
same,Total Cell Count,[1],280 and 109
same,Population Apoptotic (%),[2],87% and 77%
same,Population Fragmented Nuclei (%),[2],41% and 20%
same,Population Healthy Nuclei (%),[2],45% and 72%
same,Population Hoechst High Intensity Objects (%),[2],5% and 0%
same,Population Membrane Permeable-Phenotype (%),[2],10% and 5%
same,Population Mitochondria Different-Phenotype (%),[2],4% and 5%
same,Population Mitotic Cells (%),[2],12% and 22%
same,Population Normal (%),[2],94% and 99%
same,Population Pyknosed Nuclei (%),[2],12% and 7%
same,Population Tubulin-Different-Phenotype (%),[2],7% and 1%
same,Total Cell Count,[2],197 and 125
same,Population Apoptotic (%),[3],96% and 84%
same,Population Fragmented Nuclei (%),[3],19% and 18%
same,Population Healthy Nuclei (%),[3],70% and 71%
same,Population Hoechst High Intensity Objects (%),[3],1% and 4%
same,Population Membrane Permeable-Phenotype (%),[3],4% and 10%
same,Population Mitochondria Different-Phenotype (%),[3],1% and 3%
same,Population Normal (%),[3],98% and 95%
same,Population Pyknosed Nuclei (%),[3],9% and 10%
same,Population Tubulin-Different-Phenotype (%),[3],2% and 8%
same,Total Cell Count,[3],332 and 127
same,Population Apoptotic (%),[4],82% and 90%
same,Population Fragmented Nuclei (%),[4],38% and 19%
same,Population Healthy Nuclei (%),[4],53% and 73%
same,Population Hoechst High Intensity Objects (%),[4],5% and 1%
same,Population Membrane Permeable-Phenotype (%),[4],7% and 5%
same,Population Mitochondria Different-Phenotype (%),[4],3% and 0%
same,Population Mitotic Cells (%),[4],17% and 9%
same,Population Normal (%),[4],94% and 98%
same,Population Pyknosed Nuclei (%),[4],7%
same,Population Tubulin-Different-Phenotype (%),[4],5% and 4%
same,Total Cell Count,[4],230 and 157
same,Population Apoptotic (%),[5],94% and 95%
same,Population Fragmented Nuclei (%),[5],17% and 16%
same,Population Healthy Nuclei (%),[5],74% and 67%
same,Population Hoechst High Intensity Objects (%),[5],1% and 6%
same,Population Membrane Permeable-Phenotype (%),[5],2% and 5%
same,Population Mitochondria Different-Phenotype (%),[5],2% and 5%
same,Population Mitotic Cells (%),[5],5% and 4%
same,Population Normal (%),[5],98% and 93%
same,Population Pyknosed Nuclei (%),[5],7% and 15%
same,Population Tubulin-Different-Phenotype (%),[5],2% and 1%
same,Population Apoptotic (%),[6],95% and 86%
same,Population Fragmented Nuclei (%),[6],37% and 23%
same,Population Healthy Nuclei (%),[6],51% and 69%
same,Population Hoechst High Intensity Objects (%),[6],11% and 2%
same,Population Membrane Permeable-Phenotype (%),[6],17% and 12%
same,Population Mitochondria Different-Phenotype (%),[6],6%
same,Population Mitotic Cells (%),[6],4% and 13%
same,Population Normal (%),[6],88% and 97%
same,Population Pyknosed Nuclei (%),[6],10% and 7%
same,Population Tubulin-Different-Phenotype (%),[6],11% and 6%
same,Total Cell Count,[6],252 and 196
